Data set [1] relates to RAW264.7. The experiment in a line: Cytotoxicity against LPS-stimulated mouse RAW264.7 cells at 20 uM after 24 hrs by MTT assay. It counts as cell-based. The note with it: raw264.7, 24 h. The method, boiled down: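 RAW264.7 cells co-treated with test agent (20 μM) and LPS (1 μg/mL) for 24 h; survival read by MTT. Mean ± SD, n = 3; significance versus control group.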
A general note: Formazan colour is commonly taken as a measure of viable cells.

The test system of data set [2] is RAW264.7. The experiment in a line: Antiinflammatory activity in mouse RAW264.7 cells assessed as inhibition of LPS-induced NO production at 20 uM after 24 hrs by Griess method. It counts as functional, cell-based. The method, boiled down: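 RAW264.7 cells co-treated with test agent (20 μM) and LPS (1 μg/mL) for 24 h. NO released to medium measured by Griess assay. Hydrocortisone sodium succinate (20 μM) positive control. Mean ± SD, n = 3; significance versus control.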
A general note: Griess reagent forms a coloured azo dye with nitrite.

Data set [3] concerns RAW264.7. Description: Inhibition of LPS-stimulated NFkappaB activation in mouse RAW264.7 cells assessed as reduction in LPS-induced IkappaB degradation at 20 uM after 2 hrs by Western blot analysis. It counts as cell-based. The method, boiled down: (§1)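 RAW264.7 cells co-treated 2 h with LPS (1 μg/mL) plus test agent (10, 20, 30 μM) or hydrocortisone sodium succinate (20 μM). IκB phosphorylation and degradation assessed as NF-κB pathway read-out. Mean ± SD, n = 3; significance versus LPS-stimulated group.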
Background: Immunoblotting shows a protein as a band on a membrane.

Data set [4] concerns RAW264.7. The experiment in a line: Inhibition of LPS-stimulated NFkappaB activation in mouse RAW264.7 cells assessed as reduction in LPS-induced IkappaB phosphorylation at 20 uM after 2 hrs by Western blot analysis. The class given is cell-based. The method, boiled down:
as §1

For data set [5], the system named is RAW264.7. The experiment in a line: Antiinflammatory activity in mouse RAW264.7 cells assessed as reduction in LPS-induced iNOS expression at 20 uM after 24 hrs by Western blot analysis. It counts as functional, cell-based. The method, boiled down:
(§2)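 RAW264.7 cells co-treated 24 h with LPS (1 μg/mL) plus test agent (10, 20, 30 μM) or hydrocortisone sodium succinate (20 μM). COX-2 and iNOS protein levels determined. Mean ± SD of three independent experiments; significance versus LPS-stimulated group.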

Data set [6] has as its system RAW264.7. Description: Antiinflammatory activity in mouse RAW264.7 cells assessed as reduction in LPS-induced COX2 protein expression at 20 uM after 24 hrs by Western blot analysis. The class given is functional, cell-based. The method, boiled down:
as §2

For data set [7], the system named is RAW264.7. The experiment in a line: Antiinflammatory activity in mouse RAW264.7 cells assessed as reduction in LPS-stimulated TNF alpha secretion preincubated for 2 hrs followed by LPS addition and measured after 4 hrs by ELISA. It counts as functional, cell-based. The method, boiled down: (§3)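 RAW264.7 cells pretreated 2 h with test agent (10, 20, 30 μM) or hydrocortisone sodium succinate (20 μM), then LPS (1 μg/mL) for 4 h. TNF-α and IL-6 production measured. Mean ± SD, n = 3; significance versus control group.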

In data set [8] the test system is RAW264.7. Description: Antiinflammatory activity in mouse RAW264.7 cells assessed as reduction in LPS-induced IL-6 secretion preincubated for 2 hrs followed by LPS addition and measured after 4 hrs by ELISA. It counts as functional, cell-based. The method, boiled down: as §3
Data set [9] deals with RAW264.7. The experiment in a line: Antiinflammatory activity in mouse RAW264.7 cells assessed as reduction in LPS-induced iNOS expression after 24 hrs by Western blot analysis. It counts as functional, cell-based. The method, boiled down: as §2
Data set [10] relates to RAW264.7. The experiment in a line: Antiinflammatory activity in mouse RAW264.7 cells assessed as reduction in LPS-induced COX2 protein expression after 24 hrs by Western blot analysis. It counts as functional, cell-based. The method, boiled down: as §2
Data set [11] deals with RAW264.7. The experiment in a line: Inhibition of LPS-stimulated NFkappaB activation in mouse RAW264.7 cells assessed as reduction in LPS-induced IkappaB degradation at 10 to 30 uM after 2 hrs by Western blot analysis. The class given is cell-based. The method, boiled down:
as §1

The test system of data set [12] is RAW264.7. Description: Inhibition of LPS-stimulated NFkappaB activation in mouse RAW264.7 cells assessed as reduction in LPS-induced IkappaB phosphorylation at 10 to 30 uM after 2 hrs by Western blot analysis. The class given is cell-based. The method, boiled down: as §1
For data set [13], the system named is RAW264.7. The experiment in a line: Antiinflammatory activity in LPS-induced mouse RAW264.7 cells in presence of glucocorticoid receptor antagonist RU-486. The class given is functional, cell-based.

Activity calls are given as the source filed them. No cut-off for these calls is given here.

On to `CCCCCC(=O)O[C@H]1CC[C@]2(C)[C@H]3C[C@@H](O)[C@@H]4[C@@H]([C@]5(C)CC[C@@H](C(C)(C)O)O5)CC[C@@]4(C)[C@]3(C)CC[C@H]2C1(C)C`, for which the Activity result with RAW264.7 [1] is “Non-Toxic”. The inhibition entry with RAW264.7 [2] was “Active”.

With `CC(C)(O)[C@H]1CC[C@@](C)([C@H]2CC[C@]3(C)[C@@H]2C(=O)C[C@@H]2[C@@]4(C)CC[C@H](O)C(C)(C)[C@@H]4CC[C@]23C)O1`, in the data set with RAW264.7 [1], the Activity result is “Non-Toxic”. For the same molecule, the inhibition result with RAW264.7 [2] was “Active”.

Regarding `CC(C)(O)[C@H]1CC[C@@](C)([C@H]2CC[C@]3(C)[C@@H]2[C@H](O)C[C@@H]2[C@@]4(C)CCC(=O)C(C)(C)[C@@H]4CC[C@]23C)O1`, the Activity entry in the data set with RAW264.7 [1] is recorded as “Non-Toxic”. Moreover, in the data set with RAW264.7 [2], the inhibition entry was “Active”.

In the case of `CC(C)(O)[C@H]1CC[C@@](C)([C@H]2CC[C@]3(C)[C@@H]2[C@H](O)C[C@@H]2[C@@]4(C)CC[C@H](O)C(C)(C)[C@@H]4CC[C@]23C)O1`, the Activity entry in the data set on RAW264.7 [1] is listed as “Non-Toxic”. For the same molecule, in the data set with RAW264.7 [2], the inhibition result is “Active”.

As for `CC(C)(O)[C@H]1CC[C@@](C)([C@H]2CC[C@]3(C)[C@@H]2[C@@H](N)C[C@@H]2[C@@]4(C)CC[C@H](O)C(C)(C)[C@@H]4CC[C@]23C)O1`, the Activity entry with RAW264.7 [1] was “Toxic”.

Turning to `CC(C)(O)[C@H]1CC[C@@](C)([C@H]2CC[C@]3(C)[C@@H]2/C(=N/O)C[C@@H]2[C@@]4(C)CC[C@H](O)C(C)(C)[C@@H]4CC[C@]23C)O1`, in the data set on RAW264.7 [1], the Activity result was “Non-Toxic”. Further, in the data set on RAW264.7 [2], the inhibition result was “inactive”.

Turning to `CC(C)(O)[C@H]1CC[C@@](C)([C@H]2CC[C@]3(C)[C@@H]2[C@H](O)C[C@@H]2[C@@]4(C)CC[C@H](N)C(C)(C)[C@@H]4CC[C@]23C)O1`, the Activity entry in the data set on RAW264.7 [1] was “Non-Toxic”. Also, the inhibition entry in the data set on RAW264.7 [2] was “Active”.

On to `CC(C)(O)[C@H]1CC[C@@](C)([C@H]2CC[C@]3(C)[C@@H]2[C@@H](O)C[C@@H]2[C@@]4(C)CC[C@H](O)C(C)(C)[C@@H]4CC[C@]23C)O1`, for which, in the data set on RAW264.7 [2], the inhibition result was “inactive”.

Regarding `C[C@]12CCC(=O)C=C1CC[C@@H]1[C@@H]2[C@@H](O)C[C@@]2(C)[C@H]1CC[C@]2(O)C(=O)COC(=O)CCC(=O)O`, the inhibition result in the data set with RAW264.7 [3] and with RAW264.7 [4] was “Active” in each case. The outcome with RAW264.7 [5] and in the data set on RAW264.7 [6] was Active.

As to `CC(C)(O)[C@@H]1CC[C@@](C)([C@H]2CC[C@]3(C)[C@@H]2[C@H](O)C[C@@H]2[C@@]4(C)CC/C(=N\O)C(C)(C)[C@@H]4CC[C@]23C)O1`, the Activity result with RAW264.7 [1] was “Non-Toxic”. For the same molecule, the inhibition entry in the data set with RAW264.7 [2] was “Active”.

On to `CC(C)(O)[C@H]1CC[C@@](C)([C@H]2CC[C@]3(C)[C@@H]2C(=O)C[C@@H]2[C@@]4(C)CCC(=O)C(C)(C)[C@@H]4CC[C@]23C)O1`, for which the Activity result with RAW264.7 [1] is on record as “Non-Toxic”.

In the case of `CC(C)(O)[C@H]1CC[C@@](C)([C@H]2CC[C@]3(C)[C@@H]2[C@H](O)C[C@@H]2[C@@]4(C)CC[C@@H](N)C(C)(C)[C@@H]4CC[C@]23C)O1`, in the data set on RAW264.7 [1], the Activity entry was “Non-Toxic”. Moreover, the inhibition result in the data set with RAW264.7 [2] was “Active”.

As for `CCCCCC(=O)O[C@H]1CC[C@]2(C)[C@H]3C[C@@H](O)[C@@H]4[C@@H]([C@]5(C)CC[C@H](C(C)(C)O)O5)CC[C@@]4(C)[C@]3(C)CC[C@H]2C1(C)C`, the Activity result with RAW264.7 [1] is “Non-Toxic”. In addition, in the data set with RAW264.7 [2], the inhibition result was “Active”.

For the molecule `CC(C)(O)[C@@H]1CC[C@@](C)([C@H]2CC[C@]3(C)[C@@H]2[C@H](O)C[C@@H]2[C@@]4(C)CCC(=O)C(C)(C)[C@@H]4CC[C@]23C)O1`, in the data set with RAW264.7 [1], the Activity entry is recorded as “Non-Toxic”. In the data set with RAW264.7 [2], the inhibition entry is “Active”.

As to `CC(C)(O[Si](C)(C)C(C)(C)C)[C@H]1CC[C@@](C)([C@H]2CC[C@]3(C)[C@@H]2[C@H](O)C[C@@H]2[C@@]4(C)CC[C@H](O)C(C)(C)[C@@H]4CC[C@]23C)O1`, the Activity result in the data set with RAW264.7 [1] is recorded as “Non-Toxic”. In the data set on RAW264.7 [2], the inhibition result is “inactive”.

Consider `CC(C)(O)[C@H]1CC[C@@](C)([C@H]2CC[C@]3(C)[C@@H]2C(=N)C[C@@H]2[C@@]4(C)CC[C@H](O)C(C)(C)[C@@H]4CC[C@]23C)O1`, for which, in the data set on RAW264.7 [1], the Activity entry is given as “Non-Toxic”. Moreover, the inhibition entry in the data set on RAW264.7 [2] is “inactive”.

As to `CC(C)(O)[C@H]1CC[C@@](C)([C@H]2CC[C@]3(C)[C@@H]2[C@H](O)C[C@@H]2[C@@]4(C)CC/C(=N\O)C(C)(C)[C@@H]4CC[C@]23C)O1`, the Activity result is “Non-Toxic” in the data set with RAW264.7 [1]; “Dose-dependent effect” in the data set with RAW264.7 [7]; “Dose-dependent effect” with RAW264.7 [8]; “Dose-dependent effect” in the data set on RAW264.7 [9]; “Dose-dependent effect” with RAW264.7 [10]. For the same molecule, the inhibition entry with RAW264.7 [2], in the data set on RAW264.7 [11] and with RAW264.7 [12] was “Active” in each case. Also, in the data set on RAW264.7 [13], the result was Active.

As to `CC(C)(O)[C@@H]1CC[C@@](C)([C@H]2CC[C@]3(C)[C@@H]2[C@H](O)C[C@@H]2[C@@]4(C)CC[C@H](O)C(C)(C)[C@@H]4CC[C@]23C)O1`, the Activity result in the data set with RAW264.7 [1] is listed as “Non-Toxic”. The inhibition result with RAW264.7 [2] was “inactive”.

On to `CC(C)(O)[C@@H]1CC[C@@](C)([C@H]2CC[C@]3(C)[C@@H]2[C@H](O)C[C@@H]2[C@@]4(C)CC[C@H](N)C(C)(C)[C@@H]4CC[C@]23C)O1`, for which the Activity result in the data set on RAW264.7 [1] is given as “Non-Toxic”. For the same molecule, in the data set on RAW264.7 [2], the inhibition result is “Active”.

The values are drawn from ChEMBL document CHEMBL4602707, “Synthesis and Structure-Activity Relationship of Pyxinol Derivatives as Novel Anti-Inflammatory Agents” (ACS Med Chem Lett, 2020).
